# DDE Tn7 FP inh: inhibitors of Tn7 peptide binding to human fibrin DD(E) | P02675 | FP displacement of FITC-Tn7 peptide from fibrin DD(E); 0% = median of compound wells per plate | inhibition, % at 8.3 µM | 370,000 tested, 0.13% active;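 active means inhibition above the mean of compounds falling within the control limits plus 3 SD of them, cut at about 14% in these data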
#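 Assay system: human fibrin DD(E) protein / Input: 2 µM fibrin DD(E) / Benchmarks: high control of 10 µM Aha-Tn7 peptide / Measured by: fluorescence polarization of the labelled Tn7 tracer / Medium: Tris buffer with calcium and detergent, pH 7.8 / Timing: 10 min compound pre-incubation, 3 h probe incubation at room temperature / Repeats: one replicate per compound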
# CendR NRP1 mod: alters CendR peptide binding to human NRP-1; O14786; AID 602438; FAM-RPARPAR peptide binding to NRP-1, fluorescence polarization; inhibition, % at 25 µM; 360,000 tested, 0.85% active;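 active means inhibition or corrected inhibition above about 18%, plus a signal ratio from 0.5 to 1.5, limit read from the data, passing the limit was not always enough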
# Tn6 DDE FP: inhibitors of Tn6 peptide binding to human fibrin DD(E) | 370,000 tested, 0.21% active | Fibrin DD(E) TRITC-Tn6 fluorescence polarization displacement | P02675 | AID 720509 | inhibition, % at 8.3 µM;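 active means inhibition above a per-campaign cutoff: mean of compounds within control limits plus 3 SD, cut at about 15% in these data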
# KLK7 zymogen act: proKLK7 (human) activation, primary screen; P49862; purified proKLK7, EDANS-DABCYL substrate fluorescence; 100% is mature enzyme control, 0% vehicle; activation, % at 7 µM; 370,000 tested, 0.9% active;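 active means activation above the mean of all tested compounds plus 3 SD, computed per campaign excluding outliers beyond control limits, cut at about 13% in these data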
# PLCb3 inh: inhibitors of human phospholipase C beta3; Q01970; Purified PLC-beta3, fluorogenic substrate, fluorescence; inhibition, % at 12.2 µM; 370,000 tested, 0.18% active; AID 720704; in the data active means inhibition above about 11%
# PLCg1 inh: blocks human PLC-gamma1 enzyme activity. P19174. purified PLC-gamma1, fluorogenic substrate, fluorescence. inhibition, % at 12.2 µM. 370,000 tested, 0.84% active; in the data active means inhibition above about 9.5%
# A number is an active result; n = inactive; x = not tested or not shown. In the library only some 3% were active in any assay of this set; here they are far more common.
SMILES,DDE Tn7 FP inh,CendR NRP1 mod,Tn6 DDE FP,KLK7 zymogen act,PLCb3 inh,PLCg1 inh
CCc1ccc(NC(=S)N2CCN(C)CC2)cc1,n,21,n,n,n,n
CC(C)CN1CCC(=O)N([C@H](CSc2ccc(Br)cc2)Cc2ccccc2)CC1,n,24.4,n,n,n,n
CC(=O)Nc1sc2c(c1-c1nc3ccccc3s1)CCCN(C(C)C)C2,n,x,n,x,n,n
O=C(CNc1cccc([N+](=O)[O-])c1)N1CCN(S(=O)(=O)c2ccc(Cl)cc2)CC1,n,n,n,n,11.6,n
O=C(CSc1nnc(-c2ccccn2)n1-c1ccccc1)Nc1ccc(OCc2ccccc2)cc1,n,x,n,n,n,n
Cc1ccc(S(=O)(=O)N2CCCC2c2cccc3[nH]cc(C)c23)cc1 (stereo unspecified),n,x,n,n,n,n
CC1(C)CN(O)CCN1O,n,25,n,n,n,n
COc1ccc(NC(=O)c2cccc(F)c2)cc1Cl,n,n,n,n,n,n
Cn1c(CNC(=O)c2ccccc2F)nnc1SCC(=O)c1ccccc1,n,27,n,n,n,n
C=CCN1C(=O)[C@@H](CC(=O)N2CCOCC2)[C@]2(C(=O)OC)CCCCC=C12,n,x,n,n,n,n
CCOC(=O)N1CCN(C(=O)C(CC(C)C)NS(=O)(=O)c2ccc(C)cc2)CC1 (stereo unspecified),n,22.1,n,n,n,n
CC(Nc1ccc2ccccc2c1)C(=O)N/N=C/c1ccncc1 (stereo unspecified),n,25,n,n,n,n
CCOC(=O)[C@@H]1CCNC[C@@H]1c1ccccc1,n,n,n,n,n,n
CCCC(=O)NCc1ccc2c(c1)cc(C)n2C,n,n,n,n,n,n
C=CCN1[C@H](C#N)[C@@H](c2ccc(C#Cc3cccnc3)cc2)[C@H]1CO,n,x,n,n,n,n
Cn1c(CNC(=O)c2ccccc2F)nnc1SCC(=O)NCc1ccccc1,n,n,n,n,n,n
COC(=O)[C@H](C)N(Cc1cn(Cc2ccccc2)nn1)S(=O)(=O)c1ccccc1Br,n,x,n,n,n,n
COC(=O)C1CN(Cc2ccc(C)cc2)CCS(=O)(=O)N1Cc1cn(Cc2ccc(OC)cc2)nn1 (stereo unspecified),n,x,n,n,n,n
C#CCOCCOCCOCCNc1nc(N2CCN(C(=O)[C@H](C)n3cc(CCC(=O)O)nn3)CC2)nc(N2CCN(C(=O)[C@H](Cc3ccc(O)cc3)n3cc(CCO)nn3)CC2)n1,n,n,n,n,n,n
CC1(C)CC(=O)C2=C(C1)Oc1ncn3nc(-c4cccnc4)nc3c1C2c1ccccc1 (stereo unspecified),n,31.1,n,n,n,n
COc1cccc(N2[C@@H](CC(C)=O)c3ccc(/C=C/C(C)=O)cc3S2(=O)=O)c1,n,22,n,n,n,n
Cc1cc(C(=O)N/N=C\c2cc(C(C)(C)C)ccc2O)n[nH]1,x,n,x,x,x,x
O=C(c1ccc(Cl)c(Cl)c1)N1CCN(c2ccnc3cc(Cl)ccc23)CC1,n,x,n,x,n,n
COc1ccc(C(O)c2nc(-c3cc(F)cc(F)c3)cs2)cc1 (stereo unspecified),n,40,n,n,n,n
N#CCCN(CCC#N)C(=O)C1c2ccccc2Oc2ccccc21,n,n,59,n,n,n
SMILES,DDE Tn7 FP inh,CendR NRP1 mod,Tn6 DDE FP,KLK7 zymogen act,PLCb3 inh,PLCg1 inh
COC(=O)[C@H](CC(C)C)NS(=O)(=O)c1ccccc1,n,23.0,n,n,n,n
Cc1ccc(-c2c(NC(=O)c3ccccc3)nc3ncccn23)cc1,n,x,n,n,n,n
Cc1c(C(=O)N2CCOCC2)c(S(=O)(=O)Nc2cccc(C#N)c2)c(C)n1C,n,22.1,n,n,n,n
Cc1ccccc1CC(=O)Nc1nnc(-c2cccnc2)s1,n,x,n,n,n,n
O=c1c2ccccc2[nH]c2ccc(F)cc12,n,n,n,n,n,n
Cc1ccc(S(=O)(=O)CC(=O)Nc2nc(-c3ccccc3)cs2)cc1,n,n,n,n,n,n
CN1CCCC1CCNc1ccc2oc3ccccc3c(=O)c2c1 (stereo unspecified),n,x,n,n,n,n
O=C(c1ccc(C(F)(F)F)cc1)N1CCC(=O)N(C(CO)Cc2ccccc2)CC1 (stereo unspecified),n,26,n,n,n,n
COc1ccc(Cn2c(C3CC3)nc3ccc(NC(C)=O)cc3c2=O)cc1,n,n,n,n,n,n
CCN1CCN(C(=O)c2ccc3c(=O)n(Cc4ccccc4OC)c(=S)[nH]c3c2)CC1,n,n,n,n,n,n
Cc1cc(N/C(=N/S(=O)(=O)c2cc(F)ccc2F)c2ccccc2)n(-c2ccccc2)n1,n,27,n,n,n,n
O=C1C(Cl)=C(N2CCC(C(=O)O)CC2)C(=O)c2ccccc21,x,34.9,x,x,x,x
CN(Cc1ccccc1)c1nc(N)c([N+](=O)[O-])c(NCc2ccccc2)n1,n,22,n,n,n,n
CCOC(=O)C(NC(=O)CCl)(Nc1sc(C)c(CC)c1C#N)C(F)(F)F (stereo unspecified),n,n,n,n,n,n
CCc1nnc(SCc2ccc(C(=O)OC)o2)n1N,n,38,n,n,n,n
CCCCOc1ccc(/C=C2/Sc3ccccc3C2=O)cc1,n,35.0,n,n,n,n
Brc1ccc(Cn2nnc(-c3ccc(N4CCOCC4)cc3)n2)cc1,n,x,n,n,n,n
C=CCN1C(=O)[C@@H](CC(=O)NCCC(C)C)[C@]2(C(=O)OCC)CCCCC/C=C/12,n,x,n,n,n,n
NS(=O)(=O)c1ccc(CNS(=O)(=O)c2ccc3ccccc3c2)cc1,n,n,n,n,n,n
COC(=O)C1CN(Cc2cn(Cc3ccc(OC)cc3)nn2)CCS(=O)(=O)N1Cc1ccccc1 (stereo unspecified),n,x,n,n,n,n
O=C(NCCc1c[nH]c2ccccc12)OCc1cn(Cc2cccc(F)c2)nn1,n,x,n,n,n,n
CC1CCN(c2ccc(C(=O)O)cc2NS(=O)(=O)c2ccccc2)CC1,n,x,n,n,n,n
O=C(NCCc1ccc(O)cc1)c1ccc(Cl)cc1,n,24,n,n,n,n
Cc1ccc(CNC(=O)CSc2n[nH]c(N)n2)cc1,n,24,n,n,n,n
O=C(NCCN1CCOCC1)c1cc(-c2ccc(F)cc2)on1,n,38,n,n,n,n
CCOc1ccc(-n2c(Cc3cc(=O)[nH]c(=O)[nH]3)nnc2SC(C)C)cc1,n,38,n,n,n,n

# Screens: PubChem BioAssay, several laboratories
